The results in this text go back to ChEMBL document CHEMBL4049456, “Identification of 4-(Aminomethyl)-6-(trifluoromethyl)-2-(phenoxy)pyridine Derivatives as Potent, Selective, and Orally Efficacious Inhibitors of the Copper-Dependent Amine Oxidase, Lysyl Oxidase-Like 2 (LOXL2)” (J Med Chem, 2017).

What is called IC50 is the midpoint of a concentration-inhibition curve. What is called IC90 is the concentration needed for an effect of 90%. By Cmax is commonly meant the peak of the concentration-time curve. As a reminder, the inhibition is the relative decrease from the control value, in per cent.

For data set [1], the target named is T1, Lysyl oxidase homolog 2 (Homo sapiens, UniProt Q9Y4K0).
T1 sequence (Q9Y4K0 whole entry): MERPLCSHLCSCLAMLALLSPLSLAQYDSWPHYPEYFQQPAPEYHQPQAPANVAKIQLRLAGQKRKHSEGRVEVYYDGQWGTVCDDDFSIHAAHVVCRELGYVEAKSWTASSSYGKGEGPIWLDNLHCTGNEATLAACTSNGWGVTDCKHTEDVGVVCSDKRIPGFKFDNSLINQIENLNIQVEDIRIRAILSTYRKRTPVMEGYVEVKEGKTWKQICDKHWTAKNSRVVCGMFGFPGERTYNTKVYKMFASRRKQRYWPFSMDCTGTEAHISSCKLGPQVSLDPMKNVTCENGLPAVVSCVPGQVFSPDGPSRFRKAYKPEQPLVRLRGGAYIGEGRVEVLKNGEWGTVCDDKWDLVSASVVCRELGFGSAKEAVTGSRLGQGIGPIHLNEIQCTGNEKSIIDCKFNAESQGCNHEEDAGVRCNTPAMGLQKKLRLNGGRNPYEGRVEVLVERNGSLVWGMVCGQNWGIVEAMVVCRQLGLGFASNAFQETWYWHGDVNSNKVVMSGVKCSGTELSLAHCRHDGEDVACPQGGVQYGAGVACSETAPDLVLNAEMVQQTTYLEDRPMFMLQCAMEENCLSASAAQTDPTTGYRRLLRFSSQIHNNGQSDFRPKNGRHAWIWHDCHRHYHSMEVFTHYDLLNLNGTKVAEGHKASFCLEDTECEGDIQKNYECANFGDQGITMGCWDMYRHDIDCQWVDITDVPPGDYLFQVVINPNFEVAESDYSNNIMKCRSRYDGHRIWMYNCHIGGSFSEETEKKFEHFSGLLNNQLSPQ
Put plainly: Inhibition of human LOXL2 expressed in CHO cells assessed as reduction of H2O2 production from oxidative deamination of DAP preincubated for 2 hrs followed by substrate addition measured every 2 mins for 1 hr by amplex red reagent-based fluorescence assay. It counts as cell-based.

For data set [2], the target named is T2, Protein-lysine 6-oxidase (Homo sapiens, UniProt P28300).
T2 sequence (P28300 whole entry): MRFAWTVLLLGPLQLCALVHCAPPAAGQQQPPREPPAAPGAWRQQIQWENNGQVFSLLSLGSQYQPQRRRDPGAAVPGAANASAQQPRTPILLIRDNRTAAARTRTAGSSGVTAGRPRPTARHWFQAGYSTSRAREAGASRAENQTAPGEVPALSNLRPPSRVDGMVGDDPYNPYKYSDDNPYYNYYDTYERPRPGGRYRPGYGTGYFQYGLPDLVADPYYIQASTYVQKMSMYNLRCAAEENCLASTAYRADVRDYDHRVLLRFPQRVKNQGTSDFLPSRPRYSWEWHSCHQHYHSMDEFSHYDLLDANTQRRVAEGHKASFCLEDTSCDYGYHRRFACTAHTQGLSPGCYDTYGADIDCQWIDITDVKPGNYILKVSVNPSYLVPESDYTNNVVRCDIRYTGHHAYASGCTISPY
Description: Inhibition of human LOX expressed in HEK cells assessed as reduction of H2O2 production from oxidative deamination of DAP preincubated for 2 hrs followed by substrate addition in presence of 0.1% BSA measured every 2 mins for 1 hr by amplex red reagent-based fluorescence assay. It counts as cell-based.

For data set [3], the target named is T3, Lysyl oxidase homolog 2 (Homo sapiens) (UniProt Q9Y4K0).
T3 sequence (whole entry): T1 sequence (Q9Y4K0 whole entry)
Description: (§1) Inhibition of recombinant human LOXL2 expressed in human whole blood assessed as reduction of H2O2 production from oxidative deamination of DAP preincubated for 2 hrs followed by substrate addition measured every 2 mins for 1 hr by amplex red reagent-based fluorescence assay.

Data set [4] has as its target T1, Lysyl oxidase homolog 2. The description is as §1.
Data set [5] in a line: Cmax in C57BL/6 mouse plasma at 30 mg/kg, po by LC-MS/MS analysis. Details: dose 30 mg/kg, route oral. It counts as ADME, organism-based. Put shortly: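 Normal C57BL/6 mice, n = 3 per time point, received a single oral 30 mg/kg dose formulated in 0.5% methylcellulose.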
Data set [6] has as its target T3, Lysyl oxidase homolog 2 (Homo sapiens). Description: Irreversible inhibition of human LOXL2 assessed as catalytic activity preincubated for 2 hrs followed by substrate addition measured every 2 mins for 1 hr by amplex red reagent-based fluorescence assay relative to control. More on the design: concentration or dose not given beside the values.
The test system of data set [7] is Mus musculus. Put plainly: Toxicity in C57BL/6 mouse assessed as body weight loss at 3 to 60 mg/kg, po qd administered 15 days starting 1 day prior to bleomycin instillation. It is filed as organism-based. The settings on record: in vivo.
Data set [8] has as its system Mus musculus. Put plainly: Toxicity in C57BL/6 mouse assessed as mortality at 3 to 60 mg/kg, po qd administered 15 days starting 1 day prior to bleomycin instillation. It counts as organism-based. The settings on record: in vivo. In outline:
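Male C57BL/6 mice, 6 to 7 weeks old. Lung fibrosis induced by a single oropharyngeal bleomycin dose (1.5 U/kg). Compound given orally once daily at 3, 10, 30 or 60 mg/kg for 15 days, starting 1 day before bleomycin. Mortality and body weight loss monitored; lungs taken at day 14 post-bleomycin.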

The subject of data set [9] is Mus musculus. Put plainly: Antifibrotic activity in C57BL/6 mouse assessed as reduction of lung fibrosis administered as po qd for 15 days starting 1 day prior to bleomycin instillation measured on day 14 post bleomycin instillation by Masson's trichrome staining-based assay. It counts as functional. In outline:
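Lung fibrosis induced in male C57BL/6 mice aged 6 to 7 weeks by a single oropharyngeal dose of bleomycin (1.5 U/kg). Compound given orally once daily at 3, 10, 30 or 60 mg/kg for 15 days, starting 1 day before bleomycin. Lungs taken at day 14 post-bleomycin, stained with H&E and Masson's trichrome, and an Ashcroft score assigned.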

Turning to `Cl.NCc1cc(Oc2cccc(C(=O)N3C[C@@H](O)[C@H](F)C3)c2)nc(C(F)(F)F)c1` (racemic), the half-inhibitory concentration (IC50) in data set [1] came to 0.078 µM; in [2] it was 35 µM; in data set [4], 0.87 µM. Further, the IC90 in data set [3] came out at 5.4 µM. Also, the maximum concentration (Cmax) in data set [5] was determined as 3.09 µM. Also, the inhibition in data set [6] amounted to 97%. In addition, the results for the Activity in data set [7], in [8] and in data set [9] were less than 5%, “Non-Toxic” and “Dose-dependent effect”, respectively. In addition, in data set [9] (C57BL/6, po, read-out: MED), the minimal effective dose worked out at 30 mg/kg.
